Reference: ChEMBL document CHEMBL1138555, “N-acylated and N,N'-diacylated imidazolidine-2-thione derivatives and N,N'-diacylated tetrahydropyrimidine-2(1H)-thione analogues: synthesis and antiproliferative activity” (Eur J Med Chem, 2009)

Legend:
SW-620 = experiment: Growth inhibition of human SW620 cells after 48 hrs by sulforhodamine B assay; type: functional; conditions: SW-620, 48 h
Procedure, shortened: (§1)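 NCI in vitro panel screen. Compounds tested at five 10-fold dilutions, 10^-4 to 10^-8 M. Cells in 96-well plates were exposed for the last 48 h of a 72 h incubation. Viability/growth was read by sulforhodamine B protein assay. GI50 is the concentration giving 50% growth inhibition. Values beyond the tested range are reported as greater or less than the maximum or minimum concentration.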

SK-OV-3 = experiment: Growth inhibition of human SKOV3 cells after 48 hrs by sulforhodamine B assay; type: functional; conditions: SK-OV-3, 48 h
Procedure, shortened: (§2)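 NCI screen panel. Five 10-fold concentrations from 10^-4 to 10^-8 M. Exposure for the last 48 h of a 72 h incubation. Growth estimated by sulforhodamine B protein assay. GI50 is the concentration giving 50% growth inhibition. Where that level was not reached or was exceeded, the value is given as above or below the highest or lowest concentration tested.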

BT-549 = experiment: Growth inhibition of human BT549 cells after 48 hrs by sulforhodamine B assay; type: functional; conditions: BT-549, 48 h; procedure, shortened: as §2
OVCAR-3 = experiment: Growth inhibition of human OVCAR-3 cells after 48 hrs by sulforhodamine B assay; type: functional; conditions: OVCAR-3, 48 h; procedure, shortened: as §2
MT4 = experiment: Antiproliferative activity against human MT4 cells assessed as reduction of growth by MTT assay; type: functional, cell-based
Procedure, shortened: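 MT-4 lymphoblastoid T cells (ATCC) in RPMI 1640 with 10% FCS, penicillin/streptomycin, checked for mycoplasma. 1 × 10⁴ mock-infected cells per well with serial dilutions from a 100 mM DMSO stock. Incubated 4 days at 37 °C, viable cells counted by MTT. IC50 versus untreated controls by linear regression. Mean of three separate experiments.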

SF-295 = experiment: Growth inhibition of human SF295 cells after 48 hrs by sulforhodamine B assay; type: functional; conditions: SF-295, 48 h; procedure, shortened: as §2
IGROV-1 = experiment: Growth inhibition of human IGROV1 cells after 48 hrs by sulforhodamine B assay; type: functional; conditions: IGROV-1, 48 h; procedure, shortened: as §2
SK-MEL-28 = experiment: Growth inhibition of human SK-MEL-28 cells after 48 hrs by sulforhodamine B assay; type: functional; conditions: SK-MEL-28, 48 h; procedure, shortened: as §2
K562 = experiment: Growth inhibition of human K562 cells after 48 hrs by sulforhodamine B assay; type: functional; conditions: K562, 48 h; procedure, shortened: as §2
MCF7 = experiment: Growth inhibition of human MCF7 cells after 48 hrs by sulforhodamine B assay; type: functional; conditions: MCF7, 48 h; procedure, shortened: as §2
SF-539 = experiment: Growth inhibition of human SF539 cells after 48 hrs by sulforhodamine B assay; type: functional; conditions: SF-539, 48 h; procedure, shortened: as §2
KM12 = experiment: Growth inhibition of human KM12 cells after 48 hrs by sulforhodamine B assay; type: functional; conditions: KM12, 48 h; procedure, shortened: as §2
M14 = experiment: Growth inhibition of human M14 cells after 48 hrs by sulforhodamine B assay; type: functional; conditions: M14, 48 h; procedure, shortened: as §2
MDA-MB-435 = experiment: Growth inhibition of human MDA-MB-435 cells after 48 hrs by sulforhodamine B assay; type: functional; conditions: MDA-MB-435, 48 h; procedure, shortened: as §2
U-251 = experiment: Growth inhibition of human U251 cells after 48 hrs by sulforhodamine B assay; type: functional; conditions: U-251, 48 h; procedure, shortened: as §1
UACC-62 = experiment: Growth inhibition of human UACC62 cells after 48 hrs by sulforhodamine B assay; type: functional; conditions: UACC-62, 48 h; procedure, shortened: as §1
LOX IMVI = experiment: Growth inhibition of human LOXIMVI cells after 48 hrs by sulforhodamine B assay; type: functional; procedure, shortened: as §2
CAKI-1 = experiment: Growth inhibition of human Caki1 cells after 48 hrs by sulforhodamine B assay; type: functional; conditions: CAKI-1, 48 h; procedure, shortened: as §2
EKVX = experiment: Growth inhibition of human EKVX cells after 48 hrs by sulforhodamine B assay; type: functional; procedure, shortened: as §2
NCI-H460 = experiment: Growth inhibition of human NCI-H460 cells after 48 hrs by sulforhodamine B assay; type: functional; conditions: NCI-H460, 48 h; procedure, shortened: as §2
HT-29 = experiment: Growth inhibition of human HT-29 cells after 48 hrs by sulforhodamine B assay; type: functional; conditions: HT-29, 48 h; procedure, shortened: as §2
HCT-116 = experiment: Growth inhibition of human HCT116 cells after 48 hrs by sulforhodamine B assay; type: functional; conditions: HCT-116, 48 h; procedure, shortened: as §2
SR = experiment: Growth inhibition of human SR cells after 48 hrs by sulforhodamine B assay; type: functional; procedure, shortened: as §1
A549 = experiment: Growth inhibition of human A549 cells after 48 hrs by sulforhodamine B assay; type: functional; conditions: A549, 48 h; procedure, shortened: as §2
HOP-92 = experiment: Growth inhibition of human HOP92 cells after 48 hrs by sulforhodamine B assay; type: functional; conditions: HOP-92, 48 h; procedure, shortened: as §2
UO-31 = experiment: Growth inhibition of human UO31 cells after 48 hrs by sulforhodamine B assay; type: functional; conditions: UO-31, 48 h; procedure, shortened: as §1
MOLT-4 = experiment: Growth inhibition of human MOLT4 cells after 48 hrs by sulforhodamine B assay; type: functional; conditions: MOLT-4, 48 h; procedure, shortened: as §2
TK-10 = experiment: Growth inhibition of human TK10 cells after 48 hrs by sulforhodamine B assay; type: functional; conditions: TK-10, 48 h; procedure, shortened: as §1
SN12C = experiment: Growth inhibition of human SN12C cells after 48 hrs by sulforhodamine B assay; type: functional; procedure, shortened: as §1
786-0 = experiment: Growth inhibition of human 786-0 cells after 48 hrs by sulforhodamine B assay; type: functional; conditions: 786-0, 48 h; procedure, shortened: as §2
OVCAR-4 = experiment: Growth inhibition of human OVCAR4 cells after 48 hrs by sulforhodamine B assay; type: functional; conditions: OVCAR-4, 48 h; procedure, shortened: as §2
T47D = experiment: Growth inhibition of human T47D cells after 48 hrs by sulforhodamine B assay; type: functional; procedure, shortened: as §1
COLO 205 = experiment: Growth inhibition of human COLO205 cells after 48 hrs by sulforhodamine B assay; type: functional; conditions: COLO 205, 48 h; procedure, shortened: as §2
SNB-75 = experiment: Growth inhibition of human SNB75 cells after 48 hrs by sulforhodamine B assay; type: functional; conditions: SNB-75, 48 h; procedure, shortened: as §1
HL-60(TB) = experiment: Growth inhibition of human HL-60(TB) cells after 48 hrs by sulforhodamine B assay; type: functional; conditions: HL-60, 48 h
Procedure, shortened: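 NCI 60-cell-line screen protocol: cells exposed to compound at five 10-fold dilutions from 10^-4 to 10^-8 M for the last 48 h of a 72 h incubation. Sulforhodamine B protein assay estimated viability/growth. GI50 (50% growth inhibition) derived; where not reached or exceeded, reported as greater or less than the highest or lowest concentration tested.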

HOP-62 = experiment: Growth inhibition of human HOP62 cells after 48 hrs by sulforhodamine B assay; type: functional; conditions: HOP-62, 48 h; procedure, shortened: as §2
Malme-3M = experiment: Growth inhibition of human MALME-3M cells after 48 hrs by sulforhodamine B assay; type: functional; procedure, shortened: as §2
ACHN = experiment: Growth inhibition of human ACHN cells after 48 hrs by sulforhodamine B assay; type: functional; procedure, shortened: as §2
NCI-H322M = experiment: Growth inhibition of human NCI-H322M cells after 48 hrs by sulforhodamine B assay; type: functional; procedure, shortened: as §2
SF-268 = experiment: Growth inhibition of human SF268 cells after 48 hrs by sulforhodamine B assay; type: functional; conditions: SF-268, 48 h; procedure, shortened: as §2
PC-3 = experiment: Growth inhibition of human PC3 cells after 48 hrs by sulforhodamine B assay; type: functional; conditions: PC-3, 48 h; procedure, shortened: as §2
HCT-15 = experiment: Growth inhibition of human HCT15 cells after 48 hrs by sulforhodamine B assay; type: functional; conditions: HCT-15, 48 h; procedure, shortened: as §2
MDA-MB-231 = experiment: Growth inhibition of human MDA-MB-231 cells after 48 hrs by sulforhodamine B assay; type: functional; conditions: MDA-MB-231, 48 h; procedure, shortened: as §2
SNB-19 = experiment: Growth inhibition of human SNB19 cells after 48 hrs by sulforhodamine B assay; type: functional; conditions: SNB-19, 48 h; procedure, shortened: as §1
DU-145 = experiment: Growth inhibition of human DU145 cells after 48 hrs by sulforhodamine B assay; type: functional; conditions: DU-145, 48 h; procedure, shortened: as §2
OVCAR-8 = experiment: Growth inhibition of human OVCAR8 cells after 48 hrs by sulforhodamine B assay; type: functional; conditions: OVCAR-8, 48 h; procedure, shortened: as §2
SK-MEL-5 = experiment: Growth inhibition of human SK-MEL-5 cells after 48 hrs by sulforhodamine B assay; type: functional; conditions: SK-MEL-5, 48 h; procedure, shortened: as §2
[1] = Growth inhibition of human […] cells after 48 hrs by sulforhodamine B assay; type: functional; procedure, shortened: as §2

CC(=O)/C(=C/N1CCN(C(=O)c2ccco2)C1=S)C(=O)c1ccccc1
GI50 (SW-620): 6.1 µM
GI50 (SK-OV-3): 17.5 µM
GI50 (BT-549): 5.6 µM
GI50 (OVCAR-3): 17.2 µM
IC50 (MT4): 5 µM
GI50 (SF-295): 19.3 µM
GI50 (IGROV-1): 10.9 µM
GI50 (SK-MEL-28): 28 µM
GI50 (K562): 6.7 µM
GI50 (MCF7): 1.3 µM
GI50 (SF-539): 1.1 µM
GI50 (KM12): 8.4 µM
GI50 (M14): 6.3 µM
GI50 (MDA-MB-435): 10.7 µM
GI50 (U-251): 13.4 µM
GI50 (UACC-62): 7.3 µM
GI50 (LOX IMVI): 8.9 µM
GI50 (CAKI-1): 9.3 µM
GI50 (EKVX): 7.9 µM
GI50 (NCI-H460): 7 µM
GI50 (HT-29): 16.9 µM
GI50 (HCT-116): 6.4 µM
GI50 (SR): 2.7 µM
GI50 (A549): 10.8 µM
GI50 (HOP-92): 11.1 µM
GI50 (UO-31): 8.8 µM
GI50 (MOLT-4): 15.9 µM
GI50 (TK-10): 10.6 µM
GI50 (SN12C): 7.7 µM
GI50 (786-0): 11.2 µM
GI50 (OVCAR-4): 20.1 µM
GI50 (T47D): 4.3 µM
GI50 (COLO 205): 16.5 µM
GI50 (SNB-75): 10.9 µM
GI50 (HL-60(TB)): 8.2 µM
GI50 (HOP-62): 11.7 µM
GI50 (Malme-3M): 9.3 µM
GI50 (ACHN): 6.9 µM
GI50 (NCI-H322M): 27.9 µM
GI50 (SF-268): 10.7 µM
GI50 (PC-3): 17.1 µM
GI50 (HCT-15): 4.7 µM
GI50 (MDA-MB-231): 9.5 µM
GI50 (SNB-19): 16.3 µM
GI50 (DU-145): 11 µM
GI50 (OVCAR-8): 8.8 µM
GI50 (SK-MEL-5): 8.1 µM
GI50 [1]: 3.8 µM
